TRPC4 act = activators of mouse TRPC4 channel | Q9QUQ5 | HEK293 TRPC4beta/mu-opioid, Fluo4 calcium fluorescence; hits give high values | B-score at 10 µM | hit rate 0.49% among 310,000 | AID 2237;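 active = B-score above 5 SD of library B-scores, and initial fluorescence ratio not above library mean plus 5 SD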;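 note: positive B-score marks a calcium rise read as TRPC4 activation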
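Assay system – TRPC4beta and mu-opioid receptor HEK293 stable cells · Measured by – Fluo4 fluorescence, kinetic · Schedule – dye loading 45 min room temperature, 110 s kinetic read · Read-out – B-scored integrated calcium fluorescence ratio · Controls – buffer and maximal DAMGO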
TRPC4 inh = inhibitors of mouse TRPC4 channel | HEK293 TRPC4beta/mu-opioid, DAMGO-evoked Fluo4 calcium flux; hits give low values | B-score at 10 µM | hit rate 0.39% among 300,000 | AID 2247;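 active = B-score over 3 SD under the library average, no early fluorescence shift, positive overall ratio signal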
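material = TRPC4beta/mu-opioid receptor HEK293 cell line | probe or stimulus = sequential submaximal and maximal DAMGO stimulation | compound dosing = one concentration per compound | measured by = Fluo4 Ca2+ flux fluorescence | evaluation = integrated fluorescence ratio relative to baseline, converted to per-well B score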
TRPC6 activator = mouse TRPC6 channel activation. Q61143. HEK293-TRPC6 membrane potential dye fluorescence; hits give high values. B-score at 10 µM. hit rate 0.13% among 310,000. AID 2550;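 active = B-score of the integrated fluorescence ratio above library mean plus 3 SD, and starting fluorescence ratio within library mean plus 5 SD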;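 note: higher score means more depolarization so channel activation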
Target sequence (Q61143 whole entry, looked up): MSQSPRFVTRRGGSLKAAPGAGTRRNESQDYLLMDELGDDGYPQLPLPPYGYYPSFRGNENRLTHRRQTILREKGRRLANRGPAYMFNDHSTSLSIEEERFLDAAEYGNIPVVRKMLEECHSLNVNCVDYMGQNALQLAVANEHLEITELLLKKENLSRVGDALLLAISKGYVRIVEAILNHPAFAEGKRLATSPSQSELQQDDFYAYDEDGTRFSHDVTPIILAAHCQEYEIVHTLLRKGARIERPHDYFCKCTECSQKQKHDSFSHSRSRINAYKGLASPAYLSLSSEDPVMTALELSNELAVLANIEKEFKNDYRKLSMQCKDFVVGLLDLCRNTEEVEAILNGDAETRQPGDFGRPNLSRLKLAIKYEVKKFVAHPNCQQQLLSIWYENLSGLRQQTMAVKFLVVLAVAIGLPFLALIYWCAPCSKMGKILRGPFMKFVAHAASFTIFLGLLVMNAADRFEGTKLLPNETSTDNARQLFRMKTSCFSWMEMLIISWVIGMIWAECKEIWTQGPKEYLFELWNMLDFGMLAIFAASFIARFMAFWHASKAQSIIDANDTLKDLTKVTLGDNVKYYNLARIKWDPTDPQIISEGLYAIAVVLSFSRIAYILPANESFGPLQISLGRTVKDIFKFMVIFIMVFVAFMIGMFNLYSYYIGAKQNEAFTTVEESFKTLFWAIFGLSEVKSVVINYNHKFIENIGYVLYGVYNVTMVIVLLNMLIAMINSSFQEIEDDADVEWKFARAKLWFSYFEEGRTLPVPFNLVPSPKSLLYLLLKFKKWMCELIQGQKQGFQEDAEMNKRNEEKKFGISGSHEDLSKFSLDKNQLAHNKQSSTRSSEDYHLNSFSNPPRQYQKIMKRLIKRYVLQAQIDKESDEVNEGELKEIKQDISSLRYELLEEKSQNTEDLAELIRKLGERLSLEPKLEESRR
TRPC6 inh = inhibitors of mouse TRPC6 channel; B-score at 10 µM; HEK293-TRPC6, membrane potential dye, ACh-evoked depolarization; hits give low values; Q61143; hit rate 1.1% among 310,000;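 active = B-score under library mean minus 3 SD, initial fluorescence not abnormally high, positive integrated signal ratio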;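 note: B-score derived from integrated fluorescence ratio over the kinetic read; more negative B-score means stronger inhibition of depolarization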
TRPC4 PAM = allosterically enhances the mouse TRPC4 cation channel. B-score at 10 µM. HEK293 TRPC4beta/mu-opioid, DAMGO EC20, Fluo-4 Ca2+ flux; hits give high values. hit rate 0.42% among 310,000. Q9QUQ5;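 active = B-score of calcium response area above 5 SD of library B-scores, with initial fluorescence ratio within 5 SD of library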
TRPC4 spec 2 = second check of whether TRPC6 inhibitors also affect mouse TRPC4; hit rate 42% among 920; HEK293 TRPC4/MOR, membrane potential dye fluorescence; channel activated by saturating DAMGO dose; shares compounds with TRPC6 inh; inhibition, % at 10 µM;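 active = compounds whose fluorescence signal differed from control wells by over 3 SD, either direction, in both duplicate plates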
TRPC4 spec = mouse TRPC4 off-target activity of TRPC6 inhibitors; hit rate 61% among 920; activity change, negative = inhibition, % at 10 µM; HEK293 TRPC4/mu-opioid, membrane potential fluorescence; shares compounds with TRPC6 inh;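 active = rise or fall in signal beyond 3 SD of buffer-only wells in both replicate plates, either sign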;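 note: integrated kinetic ratio of fluorescence range over baseline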
HEK293 MPD ctr 2-1 = parental HEK293 nonspecific activity of TRPC6 inhibitors, second screen. shares compounds with TRPC6 inh. parental HEK293 membrane potential dye fluorescence; maximal acetylcholine challenge after compound addition. signal change vs control, % at 10 µM. hit rate 31% among 920;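 active = membrane potential signal moving either way by over 3 SD of the maximum-effect control, in both duplicate plates, meaning non-specific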
HEK293 MPD ctr-1 = checks TRPC6 inhibitor effects in parental HEK293 cells; shares compounds with TRPC6 inh; parental HEK293 membrane potential dye fluorescence; membrane potential signal change, % at 10 µM; hit rate 60% among 920; AID 2780;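 active = membrane potential signal shifting up or down by more than 3 SD of buffer-only wells, on both duplicate plates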
HEK293 MPD ctr-2 = parental HEK293 nonspecific activity of TRPC6 modulators; shares compounds with TRPC6 inh; membrane potential dye fluorescence; membrane potential signal change, % at 10 µM; hit rate 51% among 2,400; AID 488924;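 active = membrane potential signal moves up or down beyond 5 SD from buffer-only wells, on both duplicate plates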
HEK293 MPD ctr 2-2 = parental HEK293 nonspecific activity of TRPC6 modulators, second screen; shares compounds with TRPC6 inh; membrane potential dye fluorescence; after compound, maximal acetylcholine stimulation; inhibition, % at 10 µM; hit rate 14% among 2,400; AID 488926;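 active = membrane potential signal drops by more than 5 SD from the mean control signal, in both duplicate plates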
TRPC4/MOR mod = mouse TRPC4 off-target activity of TRPC6 modulators; shares compounds with TRPC6 inh; percent change from control (negative = decrease, positive = increase), % at 10 µM; hit rate 69% among 2,400; AID 488927; HEK293 TRPC4/mu-opioid, membrane potential fluorescence;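 active = membrane potential signal moved up or down beyond 5 SD of buffer control wells, in both duplicate plates, actives on both sides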
TRPC4 ctr inh 2 = second check of whether TRPC6 modulators also affect mouse TRPC4 | shares compounds with TRPC6 inh | HEK293 TRPC4/mu-opioid, membrane potential dye fluorescence; stimulated with maximal-effect DAMGO | inhibition, % at 10 µM | hit rate 55% among 2,400;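 active = drop in membrane potential signal beyond 5 SD of the control wells in both duplicate plates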;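 note: TRPC4 counter screen for TRPC6 hits run under conditions tuned for TRPC6 not TRPC4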
TRPC6 block conf = confirmation of mouse TRPC6 inhibitors. HEK293-TRPC6, membrane potential dye, ACh-evoked depolarization. hit rate 43% among 3,300. inhibition, % at 10 µM. shares compounds with TRPC6 inh;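 active = fluorescence ratio falls more than 5 SD below the full-stimulation control mean, in both duplicate runs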;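 note: integrated fluorescence ratio of peak minus minimum over baseline after agonist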
TRPC6 act conf = mouse TRPC6 activator confirmation. shares compounds with TRPC6 inh. HEK293-TRPC6 membrane potential dye fluorescence, FDSS. activation, % at 10 µM. hit rate 11% among 2,800. AID 488961;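 active = ratio signal rise beyond 5 SD above unstimulated control wells' mean, seen in both duplicate runs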
Numbers stand for hits; - = inactive; . = no result shown; + = active, no number. Most compounds without a hit are left out; they make up all but 2.3% or so of the library.

SMILES | TRPC4 act | TRPC4 inh | TRPC6 activator | TRPC6 inh | TRPC4 PAM | HEK293 MPD ctr-2 | HEK293 MPD ctr 2-2 | TRPC4/MOR mod | TRPC4 ctr inh 2 | TRPC6 block conf | TRPC6 act conf | others
CCCNC(=O)Nc1cc(OC)c(OC)cc1Cc1nccc2cc(OC)c(OC)cc12 | - | - | - | - | - | . | . | . | . | . | .
CC(C)Cc1ccc(CN2CCCC(NC(=O)CCN3CCCO3)C2)cc1 (stereo not drawn) | - | - | - | - | - | . | . | . | . | . | .
CN(C)CCNC(=O)c1ccccc1 | - | - | - | - | - | . | . | . | . | . | .
COc1cccc(-c2cc(C(=O)N3CC4(C)CC3CC(C)(C)C4)no2)c1 (stereo not drawn) | - | - | - | - | - | . | . | . | . | . | .
Cc1ccc(S(=O)(=O)N2CCC(Oc3cccc(C(F)(F)F)c3)CC2)cc1 | - | - | - | -7.3 | - | . | . | . | . | - | . | TRPC4 spec 2=-;TRPC4 spec=-;HEK293 MPD ctr 2-1=-;HEK293 MPD ctr-1=-
COc1ccc(CNC(=O)COC(=O)C2CCN(S(=O)(=O)c3ccccc3C(F)(F)F)CC2)cc1 | - | - | - | - | - | . | . | . | . | . | .
O=C(CCCC1=NS(=O)(=O)c2ccccc2N1)N1CCN(c2ccccc2)CC1 | - | - | - | -5.67 | - | - | - | - | - | 47.0% | .
CN(C)CCNc1ncnc2c1cnn2-c1ccc(Cl)cc1 | - | - | - | -5.2 | - | - | - | - | 31% | 46% | -
c1ccc(-n2cccc2CNC2CCCCC2)cc1 | - | - | - | -6.9 | - | . | . | . | . | - | . | TRPC4 spec 2=-;TRPC4 spec=-;HEK293 MPD ctr 2-1=-;HEK293 MPD ctr-1=-
O=[N+]([O-])c1ccc(S(=O)(=O)Nc2nnc(C3CCCCC3)s2)cc1 | - | - | - | - | - | . | . | . | . | . | .
CN(C)CCCN(C(=O)c1ccc(Cl)s1)c1nc2cc3c(cc2s1)OCO3 | 100 | - | - | -6.1 | - | - | - | -22% | 84% | 48% | -
COC(=O)c1ccc(N2CCN(C)CC2)c(NC(=O)c2sc3ccccc3c2Cl)c1 | 71 | - | - | -6.7 | - | -196% | - | -46% | 74% | - | -
COc1cccc(OCc2cc(/C=N/Nc3ccc(C(=O)O)cc3)ccc2OC)c1 | - | - | - | - | - | . | . | . | . | . | .
COc1cc(C(=O)OCC(=O)Nc2c(F)c(F)c(F)c(F)c2F)cc(OC)c1OC | - | - | - | -5.4 | - | - | - | - | - | - | -
Cc1cc(C)n(-c2ccc(C(F)(F)F)cc2[N+](=O)[O-])n1 | - | - | - | -5.3 | - | - | - | 9.5% | - | - | -
Cc1ccccc1C(OCCN(C)C)c1ccccc1 (stereo not drawn) | - | - | - | -5 | - | 193% | - | 32% | - | 58% | .
CCOC(=O)N1CCN(S(=O)(=O)c2ccc(C)c(C)c2)CC1 | - | - | - | - | - | . | . | . | . | . | .
CNS(=O)(=O)c1cccc(C(=O)OCCCOC(=O)c2cccc(S(=O)(=O)NC)c2)c1 | - | - | - | - | - | . | . | . | . | . | .
CCOc1cc(/C=C2\SC(=NC)N(C)C2=O)cc(Cl)c1OC(C)=O | - | - | - | -5.01 | - | - | - | - | - | - | -
CCOC(=O)N1CCC(N2Cc3cccc(C(=O)Nc4cccc(F)c4)c3C2=O)CC1 | - | - | - | -9.2 | - | . | . | . | . | 90% | - | TRPC4 spec 2=-;TRPC4 spec=-;HEK293 MPD ctr 2-1=-12%;HEK293 MPD ctr-1=-
Cc1ccc2nc3c(cc(S(=O)(=O)c4ccccc4)c(=N)n3Cc3ccco3)c(=O)n2c1 | - | - | - | -5.5 | - | - | - | - | - | - | -
CCCn1c2ccc(F)cc2c2nnc(SCCN3CCCCC3)nc21 | - | - | - | - | - | . | . | . | . | . | .
Cc1cc(N2CCN(c3ccc(F)cc3)CC2)nc2cc(O)ccc12 | - | - | - | -6.3 | - | -60% | - | -11% | 36% | - | -
CCOC(=O)C1CCN(C(=O)c2ccccc2Oc2ccccc2)CC1 | - | - | - | - | - | . | . | . | . | . | .
C[N+]1(CC#CC(O)(c2ccccc2)c2ccccc2)CCCC1 | - | - | - | -7.3 | - | . | . | . | . | 91% | - | TRPC4 spec 2=-;TRPC4 spec=-;HEK293 MPD ctr 2-1=-27%;HEK293 MPD ctr-1=-
SMILES | TRPC4 act | TRPC4 inh | TRPC6 activator | TRPC6 inh | TRPC4 PAM | HEK293 MPD ctr-2 | HEK293 MPD ctr 2-2 | TRPC4/MOR mod | TRPC4 ctr inh 2 | TRPC6 block conf | TRPC6 act conf | others
Cc1c(C)n(CCN(C)C)c2ccc(C(=O)OCCN(C)C)cc12 | - | - | - | -7.08 | - | -153.0% | - | -31.5% | 75.0% | 56.5% | -
COc1ccc(NC(=O)Nc2nc(C)cc(C)n2)c(OC)c1 | - | - | - | -5.4 | - | -75% | - | -15% | - | - | -
COCCNC(=S)Nc1ccc2nc(N3CCCC3)cc(C)c2c1 | - | - | - | -6.2 | - | -135% | 82% | -26% | 40% | 71% | -
CC(O)CNC(=O)Cc1cc(=O)[nH]c(=O)[nH]1 (stereo not drawn) | - | - | - | - | - | . | . | . | . | . | .
C/C(=N\Nc1ncnc2sc(C)c(C)c12)c1ccccn1 | - | - | 17 | - | 15 | 316% | - | 50% | - | - | 75%
COc1ccc(-c2noc(CN3CCCCC3c3nccn3C)n2)cc1 (stereo not drawn) | - | - | - | - | - | . | . | . | . | . | .
CCc1cc2c(C)cc(=O)oc2cc1Oc1ncccc1[N+](=O)[O-] | - | - | - | - | - | . | . | . | . | . | .
CCOC(=O)c1c(NC(=O)CSc2ncccn2)sc2c1CCN(Cc1ccccc1)C2 | - | - | - | -5.5 | - | - | - | -20% | 35% | - | -
O=C(Nc1nnc(C2=COCCO2)o1)c1cccc([N+](=O)[O-])c1 | - | - | - | - | - | . | . | . | . | . | .
CCCN1C=CC(=CC=C(C#N)C#N)C=C1 | - | - | - | - | - | . | . | . | . | . | .
